Data on 14 compounds can be found in paper PMC3047606 (The Journal of General Physiology, 2011).

Changes are numbered by the printed parent chain. Where “and” joins values, the source holds several entries; their conditions need not be identical. Identical values can stand only once. Entries after “also recorded” stand apart in the source; their conditions may differ. Like-named read-outs stand apart in the source and are kept apart here. Marks after values point to notes of the source that are not given here.

Assay [1] has as its target T1, human TRPV3 (WT) (Homo sapiens, UniProt Q8NET8).
T1 sequence (Q8NET8 1-790): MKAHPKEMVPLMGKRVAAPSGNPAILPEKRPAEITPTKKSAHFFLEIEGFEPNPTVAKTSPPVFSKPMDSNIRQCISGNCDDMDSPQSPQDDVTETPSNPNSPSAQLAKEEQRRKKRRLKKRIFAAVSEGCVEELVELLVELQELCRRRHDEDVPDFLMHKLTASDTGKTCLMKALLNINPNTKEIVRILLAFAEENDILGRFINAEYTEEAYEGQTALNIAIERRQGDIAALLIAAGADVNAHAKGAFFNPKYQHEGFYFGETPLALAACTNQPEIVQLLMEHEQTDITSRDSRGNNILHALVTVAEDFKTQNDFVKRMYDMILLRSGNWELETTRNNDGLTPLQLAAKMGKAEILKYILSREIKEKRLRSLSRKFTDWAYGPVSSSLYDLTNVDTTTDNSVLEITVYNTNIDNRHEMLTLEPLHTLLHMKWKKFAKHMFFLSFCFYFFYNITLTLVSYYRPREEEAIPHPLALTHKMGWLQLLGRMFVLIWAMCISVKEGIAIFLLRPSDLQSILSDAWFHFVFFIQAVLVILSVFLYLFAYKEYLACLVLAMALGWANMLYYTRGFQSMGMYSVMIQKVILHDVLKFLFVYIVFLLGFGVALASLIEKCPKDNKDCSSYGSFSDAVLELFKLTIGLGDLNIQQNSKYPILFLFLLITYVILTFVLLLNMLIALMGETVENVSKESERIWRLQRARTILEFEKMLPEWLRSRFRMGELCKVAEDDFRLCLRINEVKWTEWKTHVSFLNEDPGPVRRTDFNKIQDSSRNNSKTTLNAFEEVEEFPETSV
The class given is cell-based.

The target of assay [2] is T2, native TRPV3 channels (Homo sapiens, UniProt Q8NET8).
T2 sequence (Q8NET8 1-790): T1 sequence (Q8NET8 1-790)
The assay is classed as cell-based. To be noted: for activation of membrane currents by TRP channel agonists: bath superfusion, 2-APB 30 µM; for increase of 2-APB-activated TRPV3 whole cell current amplitude: 100 µM ATP, n = 4 cells. In outline:
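Whole-cell voltage clamp of primary human epidermal keratinocytes plated on coverslips and recorded 24–48 h later, at room temperature. Bath was NaCl/KCl/HEPES/glucose/MgCl2/1.8 mM BaCl2, pH 7.4; pipette was Cs-methanesulfonate with ~50 nM free Ca2+, pH 7.3. Voltage steps were run in 30 µM 2-APB, then with 100 µM ATP or vehicle. Tail currents were fitted with Boltzmann functions for V0.5 and VIF; n = 4 cells.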

Assay [3] addresses T3, TRPV3 R696A (Homo sapiens, UniProt Q8NET8, R696A).
T3 sequence (Q8NET8 1-790 R696A): T1 sequence (Q8NET8 1-790) with R696A
The class given is cell-based.

Assay [4] has as its target T4, WT TRPV3 (Homo sapiens, UniProt Q8NET8).
T4 sequence (Q8NET8 1-790): T1 sequence (Q8NET8 1-790)
The class given is biochemical. To be noted: inside-out patches, +80 mV; for effect on NPOPEN of PI-PLC-stimulated TRPV3: 30 µM diC8-phosphatidylinositol phosphate. An outline of the steps: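 WT TRPV3 was expressed in HM1 cells by calcium-phosphate transfection and recorded 24–48 h later. Inside-out patches were held at +80 mV in symmetrical NaCl/HEPES/EGTA at pH 7.4. Patches got anti-PI(4,5)P2 mAb (1:200) or 0.5 U/ml PI-PLC for 5 min, or 100 µM OAG for 2 min, by perfusion and then a still bath. diC8-phosphoinositides were added after PI-PLC. NPOPEN was taken before and after; Hill fit over 1–60 µM.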

In assay [5] the target is T3, TRPV3 R696A. The class given is biochemical. Particulars: 30 µM diC8-PI(4,5)P2, inside-out patches. In outline:
(§1)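 HM1 cells were calcium-phosphate transfected with the mutant channel, GFP-identified, and used 24–48 h later. Inside-out patches were held at +80 mV at 21–24°C in symmetrical 145 mM NaCl, 5 mM […], 20 mM HEPES, 1 mM EGTA, pH 7.4. Patches received anti-PI(4,5)P2 mAb (1:200) or 0.5 U/ml PI-PLC, then 30 µM diC8-PI(4,5)P2. NPOPEN was measured, n = 3–5 patches.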

The target of assay [6] is T5, TRPV3 K705A (Homo sapiens, UniProt Q8NET8, K705A).
T5 sequence (Q8NET8 1-790 K705A): T1 sequence (Q8NET8 1-790) with K705A
The assay is classed as biochemical. To be noted: 30 µM diC8-PI(4,5)P2, inside-out patches. In outline:
as §1

As for `NCCOB(c1ccccc1)c1ccccc1` [2-APB, 2-aminoethyoxy diphenylborinate], the “increase in 2-APB potency after CCh exposure” value in assay [1] is given as “approximately fourfold”. The “activation of membrane currents by TRP channel agonists” value (“activation of membrane currents” for short) in assay [2] (whole cell) is “activated small voltage-dependent currents”. As to `Nc1ncnc2c1ncn2[C@@H]1O[C@H](COP(=O)(O)OP(=O)(O)OP(=O)(O)O)[C@@H](O)[C@H]1O` [ATP], the “increase of 2-APB-activated TRPV3 whole cell current amplitude” value in assay [2] (30 µM 2-APB, +80 mV) came out at 5.6 ± 1.6 fold; in assay [2] (30 µM 2-APB, −80 mV), 6.3 ± 1.9 fold. Besides, in assay [2] (after 100 µM ATP, 30 µM 2-APB), the “increase of voltage-independent fraction (VIF)” value is on record as 26.7 ± 5.1%. Also, the “shift of half-maximal activation (V0.5)” value in assay [2] (after 100 µM ATP, 30 µM 2-APB) was −61.7 ± 17.8 mV. On to `C[N+](C)(C)CCOC(N)=O.[Cl-]` [CCh, carbamylcholine], for which, in assay [1], the “Arrhenius slope of temperature-dependent activation” value came out at 10.3; the “apparent threshold for temperature-dependent activation (Th)” value is 18.3 ^a °C; the “change of thermal coefficient (Q10) by CCh exposure” value was “changed only slightly”; the “fold change in step current” value is 31.1 fold and 31.1 ± 7.9 fold. The “shift of apparent threshold for thermal activation (Th)” value in assay [1] is −10 °C. In addition, the ΔVIF in assay [3] came out at 21.3%. As to `Cc1ccc(C(C)C)cc1O` [Carvacrol, carvacrol], the “activation of membrane currents” value in assay [2] (whole cell) is “elicited currents”. Consider `CCCCCCCC/C=C\CCCCCCCC(=O)OC[C@H](CO)OC(C)=O` [OAG, 1-oleoyl-2-acetyl-sn-glycerol], for which, in assay [4] (100 µM OAG), the “effect on TRPV3 channel activity (NPOPEN)” value is reported as “did not significantly increase; also recorded: failed to significantly elevate NPOPEN”. Regarding `CCCCCCCC(=O)OC[C@H](COP(=O)(O)O[C@@H]1[C@H](O)[C@H](OP(=O)(O)O)[C@@H](O)[C@H](O)[C@H]1O)OC(=O)CCCCCCC` [PI(3)P], in assay [4], the “effect on NPOPEN of PI-PLC-stimulated TRPV3” value (“effect on NPOPEN” below) was “failed to significantly decrease NPOPEN”. The same measure, in the same setting: the entry for `CCCCCCCC(=O)OC[C@H](COP(=O)(O)O[C@H]1[C@H](O)[C@@H](OP(=O)(O)O)[C@H](OP(=O)(O)O)[C@@H](OP(=O)(O)O)[C@H]1O)OC(=O)CCCCCCC` [PI(3,4,5)P3] is “failed to significantly decrease NPOPEN”; for `CCCCCCCC(=O)OC[C@H](COP(=O)(O)O[C@@H]1[C@H](O)[C@H](OP(=O)(O)O)[C@@H](O)[C@H](OP(=O)(O)O)[C@H]1O)OC(=O)CCCCCCC` [PI(3,5)P2] it is “failed to significantly decrease NPOPEN”; for `CCCCCCCC(=O)OC[C@H](COP(=O)(O)O[C@H]1[C@H](O)[C@@H](O)[C@H](OP(=O)(O)O)[C@@H](O)[C@H]1O)OC(=O)CCCCCCC` [PI(4)P] it is “failed to significantly decrease NPOPEN”. Regarding `CCCCCCCC(=O)OC[C@H](COP(=O)(O)O[C@H]1[C@H](O)[C@@H](OP(=O)(O)O)[C@H](O)[C@@H](O)[C@H]1O)OC(=O)CCCCCCC` [PI(5)P], the “effect on NPOPEN” value in assay [4] was “failed to significantly decrease NPOPEN”. `N.N.N.N.N.N.N.N.N.N.N.N.N.N.[Cl-].[Cl-].[Cl-].[Cl-].[Cl-].[Cl-].[O-2].[O-2].[Ru+3].[Ru+3].[Ru+4]` [Ruthenium red]: the “block of 2-APB-activated current” value in assay [2] (whole cell, ruthenium red) is reported as “eliminated only the inward component”. For the compound `COC[C@H]1OC(=O)c2coc3c2[C@@]1(C)C1=C(C3=O)[C@@H]2CCC(=O)[C@@]2(C)C[C@H]1OC(C)=O` [WM, wortmannin], in assay [1], the “current potentiation (fold increase)” value was 9.6 ± 2.2 fold and 13.2 ± 2.8 fold; the ΔV0.5 was −98.4 ± 18.6 mV; the ΔVIF was 19.7 ± 3.8%. For the compound `CC12CCC(CC1=O)C2(C)C` (stereo not drawn) [camphor], the “activation of membrane currents” value in assay [2] (whole cell) is reported as “elicited currents”.

As to `CCCCCCCC(=O)OC[C@H](COP(=O)(O)O[C@@H]1[C@H](O)[C@H](O)[C@@H](OP(=O)(O)O)[C@H](OP(=O)(O)O)[C@H]1O)OC(=O)CCCCCCC` [diC8-PI(4,5)P2, D-myo-phosphatidylinositol 4,5-bisphosphate C8], the “effect on channel activity” value in assay [5] and in assay [6] was “unaffected; also recorded: insensitive” throughout. Further, the “effect on NPOPEN” value in assay [4] is reported as “nearly maximal inhibitory effect”.
